Results pooled from the literature.
Protocols differ between the studies behind these lines. pEC50, pIC50: −log10 of the molar value. Converted amounts (≈) assume the structure as drawn.

The MIC90 of O=[N+]([O-])c1ccc(C2=[N+]([O-])c3ccccc3N3CCN=C23)cc1 is reported as no more than 0.06 µg/mL (Clostridioides difficile; microbial growth).
CC(C)OC(=O)OCOP(=O)(CO[C@H](C)Cn1cnc2c(N)ncnc21)OCOC(=O)OC(C)C has a pIC50 of 6.70 (Hepatitis B virus; viral replication, qPCR; HepG2.2.15; 14 days).
CCN1CCN(C(=O)N[C@@H](C(=O)N[C@@H]2C(=O)N3C(C(=O)O)=C(CSc4nnnn4C)CS[C@H]23)c2ccc(O)cc2)C(=O)C1=O gave an MIC of 100 µg/mL (Clostridioides difficile; microbial growth, broth dilution; 24 h).
The pIC50 of C=C1[C@H](CO)[C@@H](O)C[C@@H]1n1cnc2c(=O)[nH]c(N)nc21 is reported as 8.52 (Hepatitis B virus; viral replication, qPCR; HepG2.2.15; 14 days).
For [O-][N+]1=C(c2ccc(Cl)cc2)C2=NCCN2c2ccccc21, the MIC50 was no more than 0.06 µg/mL (Fusobacterium nucleatum; microbial growth).
CC(C)OC(=O)[C@H](C)N[P@](=O)(CO[C@H](C)Cn1cnc2c(N)ncnc21)Oc1ccccc1 gave an inhibition of roughly 65% (Hepatitis B virus; viral replication, inhibitor; HepG2.2.15; 1 µM, 6 days).
With O=C1Cc2ccccc2C(=O)N1O the pEC50 was 5.38 (Hepatitis B virus; viral replication, inhibitor, qPCR; HepDES19; 72 h).
O=C(NCc1ccc2c(c1)OCO2)c1ccc(Br)cc1F gave an MIC of greater than 200 µM (Saccharomyces cerevisiae; microbial growth; BY4743; 72 h).
For N#C[C@]1(CO)O[C@@H](n2cnc3c(=O)[nH]c(N)nc32)C[C@@H]1O, the pIC50 was 9.30 (Hepatitis B virus; viral replication, qPCR; HepG2.2.15; 14 days).
For CN[C@H](CC(C)C)C(=O)N[C@H]1C(=O)N[C@@H](CC(N)=O)C(=O)N[C@H]2C(=O)N[C@H]3C(=O)N[C@H](C(=O)N[C@H](C(=O)O)c4cc(O)cc(O)c4-c4cc3ccc4O)[C@H](O)c3ccc(c(Cl)c3)Oc3cc2cc(c3O[C@@H]2O[C@H](CO)[C@@H](O)[C@H](O)[C@H]2O[C@H]2C[C@](C)(N)[C@H](O)[C@H](C)O2)Oc2ccc(cc2Cl)[C@H]1O, the MIC was 1 µg/mL (Clostridioides difficile; microbial growth, broth dilution; 24 h).
Cc1ncc([N+](=O)[O-])n1CCO gave an MIC50 of 0.25 µg/mL (≈ 1.46 µM) (Clostridioides difficile; microbial growth).
CC[C@H](C)C[C@H](C)CCCCCCCCC(=O)N[C@H]1C[C@@H](O)[C@@H](NCCN)NC(=O)[C@@H]2[C@@H](O)CCN2C(=O)[C@H]([C@H](O)CCN)NC(=O)[C@H]([C@H](O)[C@@H](O)c2ccc(O)cc2)NC(=O)[C@@H]2C[C@@H](O)CN2C(=O)[C@H]([C@@H](C)O)NC1=O has an MIC of 0.25 µg/mL (Saccharomyces cerevisiae; microbial growth, broth dilution; S288C).
C[C@@H]1C[C@@H]([C@H](O)CC2CC(=O)NC(=O)C2)C(=O)[C@@H](C)C1 gave an MIC of 3 µM (Saccharomyces cerevisiae; microbial growth).
For CC(C)(C)C(=O)OCOP(=O)(COCCn1cnc2c(N)ncnc21)OCOC(=O)C(C)(C)C, the pIC50 was 6.06 (Hepatitis B virus; viral replication, qPCR; HepG2.2.15; 14 days).
C[C@H]1COCCN1c1nc(NCc2cccnc2C(F)(F)F)c2cccnc2n1 gave an MIC of 64 µg/mL (Clostridioides difficile; microbial growth, broth dilution; 630).
